≈ marks a conversion by molar mass, not a printed value.
Experiments:
[1] = target: Platelet-derived growth factor receptor alpha (Homo sapiens, UniProt P16234); experiment: Inhibition of PDGFRalpha (unknown origin) using FAM-labeled peptide as substrate preincubated for 10 mins followed by substrate addition measured after 25 mins
[2] = target: Mast/stem cell growth factor receptor Kit (Homo sapiens, UniProt P10721); experiment: Inhibition of c-kit (unknown origin) using FAM-labeled peptide as substrate preincubated for 10 mins followed by substrate addition measured after 25 mins
Chain of Mast/stem cell growth factor receptor Kit (P10721 whole entry): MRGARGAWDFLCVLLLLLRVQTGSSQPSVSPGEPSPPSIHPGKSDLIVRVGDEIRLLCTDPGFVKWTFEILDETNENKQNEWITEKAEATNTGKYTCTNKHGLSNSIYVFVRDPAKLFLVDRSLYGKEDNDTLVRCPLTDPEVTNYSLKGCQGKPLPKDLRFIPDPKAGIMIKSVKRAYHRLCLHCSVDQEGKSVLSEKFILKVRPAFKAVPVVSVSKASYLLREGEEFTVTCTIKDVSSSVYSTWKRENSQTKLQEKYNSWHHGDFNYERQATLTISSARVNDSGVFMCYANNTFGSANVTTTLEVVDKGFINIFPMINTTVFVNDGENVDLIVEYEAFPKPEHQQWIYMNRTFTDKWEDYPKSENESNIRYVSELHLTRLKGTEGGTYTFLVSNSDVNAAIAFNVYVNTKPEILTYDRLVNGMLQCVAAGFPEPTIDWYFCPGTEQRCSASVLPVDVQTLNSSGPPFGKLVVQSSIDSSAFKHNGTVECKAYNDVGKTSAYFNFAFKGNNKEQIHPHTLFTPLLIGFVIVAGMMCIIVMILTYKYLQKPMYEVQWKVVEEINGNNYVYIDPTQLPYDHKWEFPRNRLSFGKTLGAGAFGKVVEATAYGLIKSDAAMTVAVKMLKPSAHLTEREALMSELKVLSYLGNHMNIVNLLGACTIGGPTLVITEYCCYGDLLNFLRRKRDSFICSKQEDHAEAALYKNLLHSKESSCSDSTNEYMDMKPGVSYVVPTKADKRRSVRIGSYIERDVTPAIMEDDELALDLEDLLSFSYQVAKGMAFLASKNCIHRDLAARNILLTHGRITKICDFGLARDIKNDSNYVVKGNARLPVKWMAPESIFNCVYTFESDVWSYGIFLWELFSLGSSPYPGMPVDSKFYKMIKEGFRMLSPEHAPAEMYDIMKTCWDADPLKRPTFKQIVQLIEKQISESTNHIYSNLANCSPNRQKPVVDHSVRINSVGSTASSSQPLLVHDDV
Outline: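 Enzyme was preincubated with compound for 10 min at room temperature, then FAM-labeled peptide with ATP was added for 25 min at 28 °C. After an EDTA stop, the plate was read on a Caliper. IC50 came from non-linear curve fit.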

BMMC [3] = experiment: Antiinflammatory activity against BALB/c mouse BMMC assessed as reduction in TNFalpha levels incubated for 30 mins measured after 48 hrs by ELISA; type: functional, cell-based
Outline: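 BALB/c mouse bone-marrow mast cells were grown in RPMI 1640 with 1% non-essential amino acids and 10% FBS at 37 °C under 5% CO2. Cells were seeded at 2 × 10^4 cells/well in 6-well plates and given compound or vehicle for 30 min. Supernatant TNF-α was read by ELISA after 48 h.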

BMMC [4] = experiment: Antiproliferative activity against BALB/c mouse BMMC after 48 hrs by MTT assay
[5] = Antiproliferative activity against rheumatoid arthritis patient-derived HFLS after 72 hrs by MTT assay; type: functional, Homo sapiens
Outline: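 RA synovial fibroblasts (DMEM, 10% FBS, passage 3) were seeded at 2 × 10^4 cells/well. Compound was given at graded concentrations against an untreated control for 72 h at 37 °C, 5% CO2. MTT was then added for 4 h and absorbance read at 450 nm. IC50 came from non-linear regression of 6-point dose-response curves.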

Homo sapiens [6] = organism: Homo sapiens; experiment: Antiinflammatory activity against rheumatoid arthritis patient-derived HFLS assessed as reduction in IL-6 levels incubated for 30 mins measured after 72 hrs by ELISA; type: functional
Outline: (§1)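 RA patient synovial fibroblasts were kept in high-glucose DMEM with 10% FBS at 37 °C under 5% CO2 and used after 3 passages. Cells were seeded at 2 × 10^4 cells/well in 6-well plates and given compound or vehicle for 30 min. IL-6 and MMP-3 in the supernatant were read by ELISA after 72 h.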

Homo sapiens [7] = organism: Homo sapiens; experiment: Antiinflammatory activity against rheumatoid arthritis patient-derived HFLS assessed as reduction in MMP-3 levels incubated for 30 mins measured after 72 hrs by ELISA; type: functional; outline: as §1
[8] = Solubility of the compound in water after 24 hrs by HPLC method; type: physicochemical

Chain of Platelet-derived growth factor receptor alpha (P16234 whole entry): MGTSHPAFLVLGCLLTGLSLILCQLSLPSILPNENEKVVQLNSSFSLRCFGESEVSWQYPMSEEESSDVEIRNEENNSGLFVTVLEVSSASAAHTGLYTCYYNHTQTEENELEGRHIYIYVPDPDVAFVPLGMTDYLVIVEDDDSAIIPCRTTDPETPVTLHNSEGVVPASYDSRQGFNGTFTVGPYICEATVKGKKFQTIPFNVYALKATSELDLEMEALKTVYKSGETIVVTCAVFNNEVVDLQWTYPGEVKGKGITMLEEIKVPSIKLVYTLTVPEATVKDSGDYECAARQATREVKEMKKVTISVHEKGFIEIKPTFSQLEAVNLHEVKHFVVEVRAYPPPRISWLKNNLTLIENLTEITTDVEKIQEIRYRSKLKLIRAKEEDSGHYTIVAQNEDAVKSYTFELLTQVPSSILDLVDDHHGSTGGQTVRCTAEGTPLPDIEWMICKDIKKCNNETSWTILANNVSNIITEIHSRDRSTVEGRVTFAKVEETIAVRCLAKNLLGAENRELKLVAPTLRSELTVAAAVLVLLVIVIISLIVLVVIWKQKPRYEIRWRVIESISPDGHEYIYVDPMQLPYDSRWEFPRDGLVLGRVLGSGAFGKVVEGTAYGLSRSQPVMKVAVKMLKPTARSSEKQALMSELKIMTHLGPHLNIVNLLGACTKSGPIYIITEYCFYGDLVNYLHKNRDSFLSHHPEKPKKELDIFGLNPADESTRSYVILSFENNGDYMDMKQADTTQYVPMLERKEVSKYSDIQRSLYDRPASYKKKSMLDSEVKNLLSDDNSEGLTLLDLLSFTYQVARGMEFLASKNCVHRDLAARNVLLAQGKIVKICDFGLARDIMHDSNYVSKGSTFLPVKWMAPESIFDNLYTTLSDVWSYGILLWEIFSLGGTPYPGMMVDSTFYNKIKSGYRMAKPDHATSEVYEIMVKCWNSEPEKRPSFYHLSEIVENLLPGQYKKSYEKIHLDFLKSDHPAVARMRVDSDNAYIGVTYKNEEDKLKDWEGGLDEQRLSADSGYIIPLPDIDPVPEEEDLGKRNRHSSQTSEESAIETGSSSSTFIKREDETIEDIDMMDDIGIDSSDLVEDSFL

Which IC50 [1] does the source give for `O=C(O)c1ccc(C(=O)NC2CCN(c3nc4c(c(Nc5ccc6c(c5)OCCO6)n3)COC4)C2)nc1` (centres undefined) here?
The IC50 was over 50 µM.

And the IC50 [2]?
The IC50 was 49.2 µM.

For `Cc1ccc(Nc2nc(N3CCC(NC(=O)c4ccc(C(=O)O)cn4)C3)nc3c2COC3)cc1` (centres undefined), which IC50 [1] is on record?
The IC50 was over 50 µM.

What about the IC50 [2] of the same compound?
The IC50 was over 50 µM.

Which results are given for `CCCCCCCNc1nc(N2CCC(NC(=O)c3ccc(C(=O)O)cn3)C2)nc2c1COC2` (centres undefined)?
IC50 [1]: > 50 µM; Activity (BMMC [3]): Dose-dependent effect; IC50 [2]: 25.8 µM; IC50 (BMMC [4]): 13 µM; IC50 [5]: 8.1 µM

With `CCCCCCNc1nc(N2CCC(NC(=O)c3ccc(C(=O)O)cn3)C2)nc2c1COC2` (centres undefined) as the compound, how does the IC50 [1] read?
The IC50 was over 50 µM.

And the Activity (Homo sapiens [6])?
The Activity was “Dose-dependent effect”.

What about the IC50 [2] of the same compound?
Its IC50 is over 50 µM.

What about the Activity (Homo sapiens [7]) of the same compound?
The Activity was “Dose-dependent effect”.

What about the IC50 [5] of the same compound?
The IC50 was 4 µM.

Which results are given for `COc1ccc(Nc2nc(N3CCC(NC(=O)c4ccc(C(=O)O)cn4)C3)nc3c2COC3)cc1` (centres undefined)?
IC50 [1]: > 50 µM; IC50 [2]: > 50 µM

Which solubility at 24 h [8] does the source give for `COc1ccc(Nc2nc(N3CCC(NC(=O)c4ccc(C(=O)O)cc4)C3)nc3c2CCC3)cc1OC` (centres undefined) here?
The solubility at 24 h was 86 µg/mL (≈ 171 µM).

Which IC50 (BMMC [4]) does the source give for `Cc1ccc(NC(=O)c2ccc(CN3CCN(C)CC3)cc2)cc1Nc1nc(-c2cccnc2)cs1` [MASITINIB] here?
Its IC50 is 0.1 µM.

Which results are given for `CCOCCCNc1nc(N2CCC(NC(=O)c3ccc(C(=O)O)cn3)C2)nc2c1COC2` (centres undefined)?
IC50 [1]: > 50 µM; IC50 [2]: > 50 µM

Which IC50 [1] does the source give for `CCc1ccc(Nc2nc(N3CCC(NC(=O)c4ccc(C(=O)O)cn4)C3)nc3c2COC3)cc1` (centres undefined) here?
Its IC50 is over 50 µM.

What about the IC50 [2] of the same compound?
Its IC50 is over 50 µM.

And the IC50 [5]?
Its IC50 is 9.4 µM.

Which results are given for `O=C(O)c1ccc(C(=O)NC2CCN(c3nc4c(c(NC5CCCCC5)n3)COC4)C2)nc1` (centres undefined)?
IC50 [1]: > 50 µM; IC50 [2]: > 50 µM; IC50 [5]: 5.4 µM

Which IC50 [1] does the source give for `CCCCCNc1nc(N2CCC(NC(=O)c3ccc(C(=O)O)cn3)C2)nc2c1COC2` (centres undefined) here?
Its IC50 is over 50 µM.

And the IC50 [2]?
Its IC50 is over 50 µM.

Which IC50 [2] does the source give for `COc1cc(Nc2nc(N3CCC(NC(=O)c4ccc(C(=O)O)cn4)C3)nc3c2COC3)cc(OC)c1OC` (centres undefined) here?
Its IC50 is 31.3 µM.

What about the IC50 (BMMC [4]) of the same compound?
Its IC50 is 21.1 µM.

What about the IC50 [5] of the same compound?
Its IC50 is 31 µM.

For `COc1ccc(Nc2nc(N3CCC(NC(=O)c4ccc(C(=O)O)cn4)C3)nc3c2COC3)cc1OC` (centres undefined), which IC50 [2] is on record?
The IC50 was over 50 µM.

Which Activity (Homo sapiens [6]) does the source give for `COc1cc(Nc2nc(N3CCC(NC(=O)c4ccc(C(=O)O)cn4)C3)nc3c2COC3)cc(OC)c1` (centres undefined) here?
Its Activity is “Dose-dependent effect”.

What about the Activity (BMMC [3]) of the same compound?
Its Activity is “Dose-dependent effect”.

What about the IC50 [2] of the same compound?
The IC50 was 18.6 µM.

What about the IC50 (BMMC [4]) of the same compound?
Its IC50 is 2 µM.

And the Activity (Homo sapiens [7])?
The Activity was “Dose-dependent effect”.

And the IC50 [5]?
Its IC50 is 3.2 µM.

What about the solubility at 24 h [8] of the same compound?
Its solubility at 24 h is 167 µg/mL (≈ 330 µM).

With `COCCCNc1nc(N2CCC(NC(=O)c3ccc(C(=O)O)cn3)C2)nc2c1COC2` (centres undefined) as the compound, how does the IC50 [1] read?
The IC50 was over 50 µM.

And the IC50 [2]?
The IC50 was over 50 µM.

For `Cc1ccc(Nc2nc(N3CCC(NC(=O)c4ccc(C(=O)O)cn4)C3)nc3c2COC3)cc1C` (centres undefined), which IC50 [1] is on record?
Its IC50 is over 50 µM.

And the IC50 [2]?
The IC50 was over 50 µM.

What about the IC50 [5] of the same compound?
Its IC50 is 11.2 µM.
